Results collected from several papers.
Lines come from different studies, so protocols differ.
Target: Serine/threonine-protein kinase Nek7 (NEK7, Homo sapiens, UniProt Q8TDX7)

Cc1cnn2ncc(-c3ccnc(N(C)C)n3)c2c1 — remaining binding (binding; 1 µM): 100%
COc1cc(Nc2nccc(-c3cnn4nc(OC)ccc34)n2)cc(C(F)(F)F)c1 — remaining binding (binding; competition with immobilised ligand; 1 µM): 40%
CS(=O)(=O)N1CCCC(NC(=O)[C@H](CCC2CCCCC2)NC(=O)c2ccc(CNc3ncnc4c3nnn4-c3ccccc3)cc2)C1 (some centres unmarked) — remaining binding (cell-free assay; competition with immobilised ligand; 0.1 µM): 88%
CN(CCCC(F)(F)F)c1nccc(-c2cnn3ncccc23)n1 — remaining binding (binding; 1 µM): 100%
O=C(Nc1cnc(Oc2ccc(F)cc2)nc1)N1CCc2ncccc2[C@@H]1c1ccc(F)cc1 — remaining binding (cell-free assay; competition with immobilised ligand; 1 µM): 84%
O=C(c1ccc(Nc2ncc(Cl)c(-c3cc4ccccc4s3)n2)cc1)N1CCC(N2CCCC2)CC1 — remaining binding (binding; competition with immobilised ligand; 1 µM): 4.5%
c1cnn2ncc(-c3ccnc(N4CCC45COC5)n3)c2c1 — remaining binding (binding; 1 µM): 86%
O=C(c1ccc(Nc2nccc(-c3cc4ccccc4s3)n2)cc1)N1CCC(N2CCCC2)CC1 — remaining binding (binding; competition with immobilised ligand; 1 µM): 79%
CCC(=O)N[C@H]1CC[C@@H](C(=O)N(C)c2ccc(-c3nc4ccccc4o3)cc2)C1 — remaining binding (cell-free assay; competition with immobilised ligand; 1 µM): 98%
C[C@@H]1CCN(c2nccc(-c3cnn4ncccc34)n2)C1 — remaining binding (binding; 1 µM): 89%
O=C(NCCCN1CCOCC1)c1ccc(Nc2nccc(-c3cc4ccccc4s3)n2)cc1 — remaining binding (binding; competition with immobilised ligand; 1 µM): 52%
COc1ccc2c(c1)O[C@@H](c1ccc(OC)c(OC)c1)C[C@H]2NC(=O)C1(c2ccc3c(c2)OC(F)(F)O3)CC1 — remaining binding (cell-free assay; competition with immobilised ligand; 1 µM): 100%
F[C@@H]1CCN(c2nccc(-c3cnn4ncccc34)n2)C1 — remaining binding (binding; 1 µM): 100%
CC(C)CC(=O)N1CCc2nc(-c3ccc(Br)cc3)nc(N(C)Cc3ccccc3)c2C1 — remaining binding (cell-free assay; competition with immobilised ligand; 0.1 µM): 100%
O=C(NCC1CCOCC1)c1n[nH]cc1NC(=O)c1c(F)cccc1F — remaining binding (binding; competition with immobilised ligand; 1 µM): 93%
COc1cc(-c2cn(C3CCc4ccccc4N(CC(F)(F)F)C3=O)nn2)ccc1-n1ccc(C)n1 (centres unmarked) — remaining binding (cell-free assay; competition with immobilised ligand; 1 µM): 100%
COc1cnc(Nc2cccc(S(N)(=O)=O)c2)nc1N1CCN(c2ccccc2)CC1 — remaining binding (binding; competition with immobilised ligand; 1 µM): 74%
O=C(Nc1cccnn1)N1CCC(=Cc2cccc(Oc3ccc(C(F)(F)F)cn3)c2)CC1 — remaining binding (cell-free assay; competition with immobilised ligand; 1 µM): 100%
CN(C)c1ncc(F)c(-c2cnn3ncccc23)n1 — remaining binding (binding; 1 µM): 95%
CCN1CCN(Cc2ccc(C(=O)Nc3ccc(C)c(Oc4ccc5c(c4)CC(=O)N5)c3)cc2C(F)(F)F)CC1 — remaining binding (binding; competition with immobilised ligand; 1 µM): 100%
N[C@@H]1CCN(c2nccc(-c3cnn4ncccc34)n2)C1 — remaining binding (binding; 1 µM): 100%
FC(F)(F)Oc1cccc(-c2cnc3ccc(-c4ccncc4)nn23)c1 — remaining binding (cell-free assay; competition with immobilised ligand; 5 µM): 91%
C=CC(=O)N1CCC(C(=O)NCC(=O)N2CCN(c3nc(-c4cnc(N)nc4C(F)F)nc(N4CCOCC4)n3)CC2)CC1 — remaining binding (binding; competition with immobilised ligand; 1 µM): 100%
